# Test results from PubChem BioAssay.
# Activity calls are given as the source filed them.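 Rule for the calls, unless noted: active = viability loss from added drug above about 55%, and viability with drug at most 40%, in both replicates (limit read from the data, passing the limit was not always enough); inconclusive = both conditions met in only one replicate; inactive = neither replicate meets both conditions.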
# What was measured:
# [1] = SK-BR-3 cell growth inhibitors, pilot screen, 24 h, human (AID 572;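 active = viability at or below 10% of carrier control in both of two separate runs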;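 note: compound exposure lasted between 18 and 24 h rather than exactly 24 h; 100% = carrier-treated control wells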); conditions: SK-BR-3 viability, CellTiter-Glo luminescence, at 10 µM, stronger effect = lower value
# [2] = HUVEC growth inhibition – cell-based, human, primary screen (AID 575;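 active = viability at or below 30% in both replicate assays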;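 note: 100% = median of untreated cell wells with 0.1% DMSO on each plate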); conditions: HUVEC proliferation, CellTiter-Glo luminescence, 72 h; at 10 µM; stronger effect = lower value
# Procedure, shortened: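 Assay system: Primary human umbilical vein endothelial cells | Quantity: 1250 cells per well | Medium: Supplemented EBM, 2% fetal bovine serum | Detection: CellTiter-Glo luminescence measuring cellular ATP | Read-out: % viability vs DMSO wells | Plate: Collagen-coated 384-well format | Times: 72 h exposure, 37 °C, 5% CO2, 30 min RT equilibration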
# [3] = growth inhibitors of H69AR lung tumor, primary screen, human, duplicate replicates (AID 580;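 active = viability at or under a set limit in both replicates, limit being median viability minus 3 SD, cut at about 48% in these data, passing the limit was not always enough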;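 note: 100% = mean luminescence of untreated wells and 0% = no signal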); conditions: H69AR lung tumor cells viability, ATP luminescence, 72 h; at 10 µM; stronger effect = lower value
# [4] = reversal of MRP1-mediated doxorubicin resistance, pilot screen, H69AR cells, doxorubicin co-treatment (AID 601); conditions: CellTiter-Glo, 72 h, at 10 µM; for differential viability (reversal): stronger effect = higher value
# [5] = 384-well plate pilot, post-Golgi transport modulator project, inhibition of yeast transport mutant growth (AID 636; in the data active = inhibition above about 31%); conditions: absorbance 615 nm, about 18 h, stronger effect = higher value
# [6] = growth suppression of yeast trafficking mutant, preliminary HTS, modulators of trafficking downstream of Golgi apparatus project, 1536-format plate, OD 615 nm (AID 637; in the data active = inhibition above about 30%); conditions: yeast transport mutant growth, absorbance 615 nm, 18 h; stronger effect = higher value
# [7] = H69AR cells + 2 uM doxorubicin, measured here: viability with 2 uM doxorubicin, stronger effect = lower value
# [8] = H69AR cells, compound alone cytotoxicity
SMILES,viability [1],viability [2],viability [3],differential viability (reversal) ([4]; H69AR cells + 2 uM doxorubicin),"viability [4, 7]","viability [4, 8]",inhibition [5],inhibition [6]
Cc1cccc(N2CCN(C(=O)C3CCCN(S(=O)(=O)c4c(C)noc4C)C3)CC2)c1C (centres undefined),78% (inactive),53.1% (inactive),81.9% (inactive),2.14% (inactive),79.7%,81.9%,-3.21% (inactive),0.83% (inactive)
COc1ccc2cc3cc(C(=O)NCC4CCCO4)oc3nc2c1 (centres undefined),128% (inactive),84.8% (inactive),88.1% (inactive),4.77% (inactive),83.4%,88.1%,1.69% (inactive),3.44% (inactive)
CCN(CC)CCCN1C(=O)C(=O)/C(=C(/O)c2ccc3c(c2)OCO3)C1c1ccccn1 (centres undefined),97% (inactive),82.4% (inactive),93.3% (inactive),4.7% (inactive),88.6%,93.3%,-5.89% (inactive),0.32% (inactive)
CCOc1ccc(C2C(C#N)=C(N)Oc3cc(C)n(Cc4ccco4)c(=O)c32)cc1OC (centres undefined),99% (inactive),84.2% (inactive),76.7% (inactive),-5.13% (inactive),81.9%,76.7%,-0.41% (inactive),-8.23% (inactive)
COC(=O)c1ccccc1NC(=O)C12CCC(C)(C(=O)O1)C2(C)C (centres undefined),84% (inactive),87.6% (inactive),90.5% (inactive),13.7% (inactive),76.8%,90.5%,-6.58% (inactive),0% (inactive)
Cc1nc2c(-c3ccccc3)c(C)[nH]n2c(=O)c1Cl,93% (inactive),72.7% (inactive),77.5% (inactive),-19.2% (inactive),96.8%,77.5%,-0.55% (inactive),11.8% (inactive)
Cc1nnc(SCCn2c(Br)nc3c2c(=O)n(C)c(=O)n3C)s1,95% (inactive),106% (inactive),98.2% (inactive),0.705% (inactive),97.5%,98.2%,-1.76% (inactive),-5.09% (inactive)
Cc1onc(-c2ccccc2)c1C(=O)Nc1sc2c(c1C(N)=O)CCC2,88.5% (inactive),53.5% (inactive),62.1% (inactive),-20.8% (inactive),82.8%,62.1%,-1.71% (inactive),-1% (inactive)
COc1ccccc1C(=O)N1CCN(C(=O)COc2cccc(C)c2)CC1,101% (inactive),113% (inactive),88.6% (inactive),2.75% (inactive),85.9%,88.6%,-7.84% (inactive),-0.73% (inactive)
CC(=O)OCC(=O)[C@@]1(O)CC[C@H]2[C@@H]3CCC4=CC(=O)CC[C@]4(C)[C@H]3C(=O)C[C@@]21C,108% (inactive),95.9% (inactive),104% (inactive),8.62% (inactive),95.2%,104%,-4.55% (inactive),-1.33% (inactive)
Cc1c(C)[n+](=O)c2c(n1[O-])CCCCC2,89% (inactive),93.5% (inactive),96% (inactive),9.67% (inactive),86.3%,96%,-1.43% (inactive),-2.3% (inactive)
CCN(CC)CCNC(=O)c1ccc(N2CCCCC2)c(NS(=O)(=O)c2ccc(C)cc2)c1,81% (inactive),18.5% (active),76.6% (inactive),2.53% (inactive),74.1%,76.6%,-6.13% (inactive),7.21% (inactive)
O=C(c1csc2ccccc12)N1CCCCCC1,109% (inactive),83.7% (inactive),104% (inactive),9.99% (inactive),93.9%,104%,-1.51% (inactive),-3.87% (inactive)
CC(C)Sc1nc(N2CCCC2)c2c(c1C#N)CC(C)(C)OC2,90% (inactive),71.2% (inactive),80.2% (inactive),42.7% (inactive),37.5%,80.2%,-2.88% (inactive),-4.84% (inactive)
CN(C(=O)C1CCCO1)c1nnc(-c2ccncc2)s1 (centres undefined),81% (inactive),111% (inactive),100% (inactive),7.37% (inactive),92.7%,100%,-3.24% (inactive),-1.82% (inactive)
Cc1cc(NS(=O)(=O)c2ccc(NC(=O)COc3ccc(Cl)cc3)cc2)no1,100% (inactive),107% (inactive),84.1% (inactive),-1.13% (inactive),85.2%,84.1%,-9.32% (inactive),-5.27% (inactive)
CC(C)(C#N)Nn1cnnc1,135% (inactive),104% (inactive),85.9% (inactive),-4.76% (inactive),90.7%,85.9%,-4.73% (inactive),4.18% (inactive)
c1ccc(-c2ccc(C(c3ccccc3)n3ccnc3)cc2)cc1 (centres undefined),140% (inactive),74.3% (inactive),63.3% (inactive),-2.76% (inactive),66%,63.3%,100% (active),100% (active)
COC(=O)c1c(NC(=O)CCc2ccc(C)o2)sc(C)c1C,112% (inactive),90.5% (inactive),81.7% (inactive),1.81% (inactive),79.9%,81.7%,-2.4% (inactive),1.27% (inactive)
N#CCOc1nc(N2CCOCC2)nc(N2CCOCC2)n1,99% (inactive),96.6% (inactive),90.8% (inactive),-0.985% (inactive),91.8%,90.8%,-7.3% (inactive),-2.73% (inactive)
COc1ccc(-c2nc3cc(NC(=O)Cc4ccc(OC)c(OC)c4)ccc3o2)cc1,90.5% (inactive),54.8% (inactive),94.4% (inactive),3.68% (inactive),90.7%,94.4%,0.67% (inactive),2.58% (inactive)
CCN(CC)S(=O)(=O)c1ccc(NC(=O)Cn2cnc3ccccc3c2=O)cc1,87% (inactive),85.9% (inactive),93.8% (inactive),8.02% (inactive),85.8%,93.8%,0.96% (inactive),-1.29% (inactive)
CCOC(=O)C1CCCN(C(=O)c2cc3c(-c4cccc(OC)c4)nn(C)c3s2)C1 (centres undefined),115% (inactive),56.1% (inactive),13.2% (active),-69% (inactive),82.2%,13.2%,-8.13% (inactive),1.64% (inactive)
Cc1ccc2[nH]c3c(=O)n(CCCN4CCN(C)CC4)cnc3c2c1,115% (inactive),99.9% (inactive),95.5% (inactive),2.28% (inactive),93.2%,95.5%,-4.67% (inactive),0% (inactive)

SMILES,viability [1],viability [2],viability [3],differential viability (reversal) ([4]; H69AR cells + 2 uM doxorubicin),"viability [4, 7]","viability [4, 8]",inhibition [5],inhibition [6]
C#CCSc1nc(-c2cccs2)ccc1C#N,91% (inactive),95.1% (inactive),71.4% (inactive),-22.5% (inactive),93.9%,71.4%,-0.96% (inactive),21.8% (inactive)
CCCCCc1nnc(NC(=O)Cc2cccs2)s1,74% (inactive),110% (inactive),102% (inactive),10.7% (inactive),90.8%,102%,-6.71% (inactive),3.64% (inactive)
COc1ccc(OC)c(-c2cc(C(=O)NCc3cccs3)no2)c1,101% (inactive),76.2% (inactive),94.4% (inactive),7.29% (inactive),87.1%,94.4%,-2.6% (inactive),-5.74% (inactive)
Cn1c(=O)c2c(ncn2CC(O)CO)n(C)c1=O (centres undefined),117% (inactive),92.8% (inactive),107% (inactive),12.3% (inactive),95%,107%,-5.45% (inactive),3% (inactive)
CC(=O)Nc1ccc(Cc2ccncc2)cc1,105% (inactive),90.2% (inactive),96.1% (inactive),8.84% (inactive),87.3%,96.1%,-4.8% (inactive),-4.36% (inactive)
O=C(Cn1c(-c2cncs2)nc2ccccc21)NC1CCCC1,96% (inactive),103% (inactive),106% (inactive),19.1% (inactive),86.5%,106%,-4.05% (inactive),5.09% (inactive)
CCCCN1C(=O)C2C(C(=O)Nc3cccc(OC)c3)C3C=CC2(O3)C1C(=O)NC1CCCCC1C (centres undefined),101% (inactive),82.7% (inactive),82.1% (inactive),3.86% (inactive),78.2%,82.1%,-2.86% (inactive),-3.11% (inactive)
COc1ccc(CCN(C)CCCC(C#N)(c2cc(OC)c(OC)c(OC)c2)C(C)C)cc1OC (centres undefined),85% (inactive),64.6% (inactive),95.6% (inactive),-5.51% (inactive),101%,95.6%,5.71% (inactive),-1.17% (inactive)
CC(=O)OCC(=O)[C@@]12OC(C)(C)O[C@@H]1C[C@H]1[C@@H]3C[C@H](F)C4=CC(=O)C=C[C@]4(C)[C@@]3(F)[C@@H](O)C[C@@]12C,104% (inactive),62.1% (inactive),106% (inactive),2.31% (inactive),104%,106%,0.65% (inactive),-1.83% (inactive)
Cc1ccc(Cl)c(Nc2ccccc2C(=O)O)c1Cl,135% (inactive),47.9% (inactive),91.3% (inactive),-6.54% (inactive),97.9%,91.3%,-0.78% (inactive),4.67% (inactive)
CCOc1ccc(NC(=O)CSc2nc3cccnc3n2CC)cc1,103% (inactive),114% (inactive),81.4% (inactive),-0.765% (inactive),82.2%,81.4%,-3.77% (inactive),4.1% (inactive)
NC(=O)N1c2ccccc2C=Cc2ccccc21,95% (inactive),79.4% (inactive),107% (inactive),9.74% (inactive),97.1%,107%,-2.86% (inactive),3.17% (inactive)
Cc1[nH]nc(N=CC2=C(O)CC(C)(C)CC2=O)c1-c1ccccc1,85% (inactive),100% (inactive),88.6% (inactive),-6.69% (inactive),95.3%,88.6%,-0.95% (inactive),1.09% (inactive)
O=C(c1cnc2sccn2c1=O)N1CCc2ccccc2C1,95% (inactive),95.7% (inactive),104% (inactive),7.95% (inactive),96.2%,104%,-2.8% (inactive),-4.36% (inactive)
CCCCc1c(O)nc(SCC(=O)Nc2ccc3c(c2)CCC3)[nH]c1=O,96% (inactive),79.7% (inactive),94.8% (inactive),10.9% (inactive),83.9%,94.8%,-3.73% (inactive),-2.91% (inactive)
CCCNC(=O)c1cc(S(=O)(=O)N2CCc3ccccc32)ccc1F,89% (inactive),113% (inactive),97% (inactive),6.73% (inactive),90.3%,97%,-6.13% (inactive),2.18% (inactive)
CC(=O)Nc1ccc(S(=O)(=O)NCc2csc(-c3cccnc3)n2)cc1,97% (inactive),101% (inactive),97.6% (inactive),-4.67% (inactive),102%,97.6%,-1.69% (inactive),1.8% (inactive)
CCOC(=O)c1cnc(C(C)(C)C)[nH]c1=O,106% (inactive),102% (inactive),95.8% (inactive),7.84% (inactive),88%,95.8%,-6.22% (inactive),-0.91% (inactive)
O=C(C1CCCO1)N1CCN(S(=O)(=O)c2ccccc2)CC1 (centres undefined),79% (inactive),98.1% (inactive),99.1% (inactive),-6.22% (inactive),105%,99.1%,-6.3% (inactive),3.27% (inactive)
CC(=O)Oc1cccc2c1C(=O)c1c(OC(C)=O)cc(C(=O)O)cc1C2=O,90% (inactive),60.2% (inactive),86.7% (inactive),0.27% (inactive),86.4%,86.7%,4.16% (inactive),7.17% (inactive)
O=c1c2cnn(-c3ccccc3)c2ncn1/N=C/c1ccncc1,125% (inactive),108% (inactive),101% (inactive),18.9% (inactive),82.2%,101%,-5.07% (inactive),-4.91% (inactive)
CC(C)c1cc(C(=O)Nc2cccnc2)no1,110% (inactive),105% (inactive),97.3% (inactive),-0.865% (inactive),98.2%,97.3%,-7.73% (inactive),-0.18% (inactive)
Cc1cc(N2CCN(C3CCCC3)CC2)n2c(nc3ccccc32)c1C#N,78% (inactive),96.8% (inactive),91.4% (inactive),28.1% (inactive),63.3%,91.4%,-2.19% (inactive),2.42% (inactive)
CCC(c1c(C)n(C)n(-c2ccccc2)c1=O)c1c(C)n(C)n(-c2ccccc2)c1=O,78% (inactive),103% (inactive),100% (inactive),8.48% (inactive),91.5%,100%,-5.21% (inactive),4.73% (inactive)
